Legend:
[1] = cited from earlier work
[2] = Safety and tolerability: treatment-emergent adverse events; format: in vivo, healthy Chinese subjects; details: 13 weeks; for AEs leading to withdrawal, % (proportion of subjects) / AEs leading to withdrawal, E (number of events) / AEs leading to withdrawal, N (number of subjects) / AEs, % (proportion of subjects) / AEs, E (number of events) / AEs, N (number of subjects) / AEs, outcome not recovered/not resolved, % (proportion of subjects) / AEs, outcome not recovered/not resolved, E (number of events) / AEs, outcome not recovered/not resolved, N (number of subjects) / AEs, outcome recovered/resolved, % (proportion of subjects) / AEs, outcome recovered/resolved, E (number of events) / AEs, outcome recovered/resolved, N (number of subjects) / AEs, outcome recovering/resolving, % (proportion of subjects) / AEs, outcome recovering/resolving, E (number of events) / AEs, outcome recovering/resolving, N (number of subjects) / AEs, severity mild, % (proportion of subjects) / AEs, severity mild, E (number of events) / AEs, severity mild, N (number of subjects) / AEs, severity moderate, % (proportion of subjects) / AEs, severity moderate, E (number of events) / AEs, severity moderate, N (number of subjects) / AEs, severity severe, % (proportion of subjects) / AEs, severity severe, E (number of events) / AEs, severity severe, N (number of subjects) / Serious AEs, % (proportion of subjects) / Serious AEs, E (number of events) / Serious AEs, N (number of subjects): 12 subjects
How it was run: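 This was a single-centre, randomised trial in 36 healthy Chinese adults, 12 per arm, double-blind within dose level, with placebo arms pooled. Test compound or matching placebo was injected s.c. in the abdomen once weekly for 13 weeks, escalating every 4 weeks to 0.5 or 1.0 mg. Treatment-emergent AEs were untoward occurrences after the first dose and before the follow-up visit, counted as subjects and events.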

[3] = Multiple-dose pharmacokinetics of OW s.c. semaglutide, plasma, LC-MS/MS; format: in vivo, healthy Chinese subjects
How it was run: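 Healthy Chinese adults (18–55 y, BMI 20.0–24.9 kg/m2) got s.c. abdominal injections weekly for 13 weeks, starting at 0.25 mg and escalating every 4 weeks to 0.5 or 1.0 mg. Plasma was sampled frequently after the first and last doses, plus pre-dose in weeks 4, 8 and 11, and assayed by LC–MS/MS. Values below LLOQ were imputed. Non-compartmental linear trapezoidal AUC0–168 h used actual times. Ratios came from a log-scale linear model (dose group fixed) with 95% CI. Racc,DC = (AUCSS/last dose)/(AUCSD/0.25 mg).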

CC[C@H](C)[C@H](NC(=O)[C@H](Cc1ccccc1)NC(=O)[C@H](CCC(=O)O)NC(=O)[C@H](CCCCNC(=O)COCCOCCNC(=O)COCCOCCNC(=O)CC[C@H](NC(=O)CCCCCCCCCCCCCCCCC(=O)O)C(=O)O)NC(=O)[C@H](C)NC(=O)[C@H](C)NC(=O)[C@H](CCC(N)=O)NC(=O)CNC(=O)[C@H](CCC(=O)O)NC(=O)[C@H](CC(C)C)NC(=O)[C@H](Cc1ccc(O)cc1)NC(=O)[C@H](CO)NC(=O)[C@H](CO)NC(=O)[C@@H](NC(=O)[C@H](CC(=O)O)NC(=O)[C@H](CO)NC(=O)[C@@H](NC(=O)[C@H](Cc1ccccc1)NC(=O)[C@@H](NC(=O)CNC(=O)[C@H](CCC(=O)O)NC(=O)C(C)(C)NC(=O)[C@@H](N)Cc1cnc[nH]1)[C@@H](C)O)[C@@H](C)O)C(C)C)C(=O)N[C@@H](C)C(=O)N[C@@H](Cc1c[nH]c2ccccc12)C(=O)N[C@@H](CC(C)C)C(=O)N[C@H](C(=O)N[C@@H](CCCNC(=N)N)C(=O)NCC(=O)N[C@@H](CCCNC(=N)N)C(=O)NCC(=O)O)C(C)C [semaglutide, Semaglutide]
half-life (t½) [1]: ≈ 1 week | AEs leading to withdrawal, % (proportion of subjects) ([2]; OW s.c. 0.5 mg): 0% | AEs leading to withdrawal, E (number of events) ([2]; OW s.c. 0.5 mg): 0 | AEs leading to withdrawal, N (number of subjects) ([2]; OW s.c. 0.5 mg): 0 | AEs, % (proportion of subjects) ([2]; OW s.c. 0.5 mg): 83% | AEs, E (number of events) ([2]; OW s.c. 0.5 mg): 44 | AEs, N (number of subjects) ([2]; OW s.c. 0.5 mg): 10 | AEs, outcome not recovered/not resolved, % (proportion of subjects) ([2]; OW s.c. 0.5 mg): 0% | AEs, outcome not recovered/not resolved, E (number of events) ([2]; OW s.c. 0.5 mg): 0 | AEs, outcome not recovered/not resolved, N (number of subjects) ([2]; OW s.c. 0.5 mg): 0 | AEs, outcome recovered/resolved, % (proportion of subjects) ([2]; OW s.c. 0.5 mg): 83% | AEs, outcome recovered/resolved, E (number of events) ([2]; OW s.c. 0.5 mg): 44 | AEs, outcome recovered/resolved, N (number of subjects) ([2]; OW s.c. 0.5 mg): 10 | AEs, outcome recovering/resolving, % (proportion of subjects) ([2]; OW s.c. 0.5 mg): 0% | AEs, outcome recovering/resolving, E (number of events) ([2]; OW s.c. 0.5 mg): 0 | AEs, outcome recovering/resolving, N (number of subjects) ([2]; OW s.c. 0.5 mg): 0 | AEs, severity mild, % (proportion of subjects) ([2]; OW s.c. 0.5 mg): 83% | AEs, severity mild, E (number of events) ([2]; OW s.c. 0.5 mg): 44 | AEs, severity mild, N (number of subjects) ([2]; OW s.c. 0.5 mg): 10 | AEs, severity moderate, % (proportion of subjects) ([2]; OW s.c. 0.5 mg): 0% | AEs, severity moderate, E (number of events) ([2]; OW s.c. 0.5 mg): 0 | AEs, severity moderate, N (number of subjects) ([2]; OW s.c. 0.5 mg): 0 | AEs, severity severe, % (proportion of subjects) ([2]; OW s.c. 0.5 mg): 0% | AEs, severity severe, E (number of events) ([2]; OW s.c. 0.5 mg): 0 | AEs, severity severe, N (number of subjects) ([2]; OW s.c. 0.5 mg): 0 | Serious AEs, % (proportion of subjects) ([2]; OW s.c. 0.5 mg): 0% | Serious AEs, E (number of events) ([2]; OW s.c. 0.5 mg): 0 | Serious AEs, N (number of subjects) ([2]; OW s.c. 0.5 mg): 0 | AEs leading to withdrawal, % (proportion of subjects) ([2]; OW s.c. 1.0 mg): 0% | AEs leading to withdrawal, E (number of events) ([2]; OW s.c. 1.0 mg): 0 | AEs leading to withdrawal, N (number of subjects) ([2]; OW s.c. 1.0 mg): 0 | AEs, % (proportion of subjects) ([2]; OW s.c. 1.0 mg): 92% | AEs, E (number of events) ([2]; OW s.c. 1.0 mg): 58 | AEs, N (number of subjects) ([2]; OW s.c. 1.0 mg): 11 | AEs, outcome not recovered/not resolved, % (proportion of subjects) ([2]; OW s.c. 1.0 mg): 0% | AEs, outcome not recovered/not resolved, E (number of events) ([2]; OW s.c. 1.0 mg): 0 | AEs, outcome not recovered/not resolved, N (number of subjects) ([2]; OW s.c. 1.0 mg): 0 | AEs, outcome recovered/resolved, % (proportion of subjects) ([2]; OW s.c. 1.0 mg): 92% | AEs, outcome recovered/resolved, E (number of events) ([2]; OW s.c. 1.0 mg): 57 | AEs, outcome recovered/resolved, N (number of subjects) ([2]; OW s.c. 1.0 mg): 11 | AEs, outcome recovering/resolving, % (proportion of subjects) ([2]; OW s.c. 1.0 mg): 8% | AEs, outcome recovering/resolving, E (number of events) ([2]; OW s.c. 1.0 mg): 1 | AEs, outcome recovering/resolving, N (number of subjects) ([2]; OW s.c. 1.0 mg): 1 | AEs, severity mild, % (proportion of subjects) ([2]; OW s.c. 1.0 mg): 92% | AEs, severity mild, E (number of events) ([2]; OW s.c. 1.0 mg): 57 | AEs, severity mild, N (number of subjects) ([2]; OW s.c. 1.0 mg): 11 | AEs, severity moderate, % (proportion of subjects) ([2]; OW s.c. 1.0 mg): 8% | AEs, severity moderate, E (number of events) ([2]; OW s.c. 1.0 mg): 1 | AEs, severity moderate, N (number of subjects) ([2]; OW s.c. 1.0 mg): 1 | AEs, severity severe, % (proportion of subjects) ([2]; OW s.c. 1.0 mg): 0% | AEs, severity severe, E (number of events) ([2]; OW s.c. 1.0 mg): 0 | AEs, severity severe, N (number of subjects) ([2]; OW s.c. 1.0 mg): 0 | Serious AEs, % (proportion of subjects) ([2]; OW s.c. 1.0 mg): 0% | Serious AEs, E (number of events) ([2]; OW s.c. 1.0 mg): 0 | Serious AEs, N (number of subjects) ([2]; OW s.c. 1.0 mg): 0 | severity of gastrointestinal adverse events ([2]; OW s.c. 0.5 and 1.0 mg, none led to treatment discontinuation): mild | deaths ([2]; whole trial, OW s.c. 0.5 and 1.0 mg): no deaths | Racc,DC (dose-corrected accumulation ratio) ([3]; OW s.c. dosing, both dose groups): approximately 2 | treatment ratio (1.0 mg/0.5 mg) for Cmax,SS ([3]; [95% CI], dose proportionality): 1.94 [1.74; 2.16] | treatment ratio (1.0 mg/0.5 mg) for AUC0–168 h,SS ([3]; linear normal model on log-transformed values, [95% CI], dose proportionality): 1.99 [1.78; 2.23]
